# Assay results from different studies.
# Lines come from different studies, so protocols differ.
# Target: Mitogen-activated protein kinase kinase kinase 4 (MAP3K4, Homo sapiens, UniProt Q9Y6R4)
SMILES,effect on,technique,tested at,remaining binding
N#Cc1ccccc1CSc1nnc2c(n1)[nH]c1ccccc12,binding,competition with immobilised ligand,10 µM,100%
O=C(Nc1c[nH]nc1C(=O)NC1CCNCC1)c1cc(F)cc(F)c1,binding,competition with immobilised ligand,1 µM,100%
O=C(N[C@H]1CCCCC/C=C\C2C[C@@]2(C(=O)O)NC(=O)[C@@H]2C[C@@H](Oc3ccncc3)CN2C1=O)OC1CCCC1 (some centres unmarked),binding,competition with immobilised ligand,1 µM,91%
N[C@H]1CCN(c2nccc(-c3cnn4ncccc34)n2)C1,binding,,1 µM,100%
CC(=O)N1CCC(c2ccc(C(=O)NC3=NCCN3)cc2C(F)(F)F)CC1,cell-free assay,competition with immobilised ligand,1 µM,81%
C[C@@H]1CCN(c2nccc(-c3cnn4ncccc34)n2)C1,binding,,1 µM,100%
CCN1CCN(Cc2ccc(C(=O)Nc3ccc(C)c(Oc4ccc5c(c4)CC(=O)N5)c3)cc2C(F)(F)F)CC1,binding,competition with immobilised ligand,1 µM,100%
O=C(c1ccc(Nc2nccc(-c3cc4ccccc4s3)n2)cc1)N1CCC(N2CCCC2)CC1,binding,competition with immobilised ligand,1 µM,70%
CSc1cccnc1N1CCN(Cc2nc3ccccc3[nH]2)CC1,cell-free assay,competition with immobilised ligand,1 µM,100%
FC(F)(F)Oc1cccc(-c2cnc3ccc(-c4ccncc4)nn23)c1,cell-free assay,competition with immobilised ligand,5 µM,84%
COc1ccnn2ncc(-c3ccnc(N(C)C)n3)c12,binding,,1 µM,100%
CN(C)C(=O)Cn1cc(-c2nc(C3(c4ccc(-c5cnc(N)nc5)cc4)CC3)no2)cn1,cell-free assay,competition with immobilised ligand,1 µM,92%
CN(CCCC(F)(F)F)c1nccc(-c2cnn3ncccc23)n1,binding,,1 µM,81%
Cc1cnc(Nc2ccc(C(=O)N3CCC(N4CCCC4)CC3)cc2)nc1-c1cc2ccccc2s1,binding,competition with immobilised ligand,1 µM,32%
Cc1c[nH]c2nccc(Oc3c(F)cc(Nc4cc(Cl)nc(N)n4)cc3F)c12,cell-free assay,competition with immobilised ligand,0.1 µM,100%
O=C(NCCCN1CCOCC1)c1ccc(Nc2nccc(-c3cc4ccccc4s3)n2)cc1,binding,competition with immobilised ligand,1 µM,68%
c1cncc(-c2cccc(Nc3nccc(NC4CCCCC4)n3)c2)c1,binding,competition with immobilised ligand,10 µM,88%
C[C@H](c1ccnc(Nc2nc3ccc(-c4cc(N(C)C)ncn4)cc3[nH]2)c1)N1CCN(C(=O)CC(F)(F)F)CC1,cell-free assay,competition with immobilised ligand,0.1 µM,96%
CNC(=O)[C@@H]1CC[C@@H](n2c(-c3ccc4cnccc4c3)nc3ccc(C(=O)NCc4cccc(C(N)=O)c4)cc32)C1,binding,competition with immobilised ligand,1 µM,100%
Cc1cnn2ncc(-c3ccnc(N(C)C)n3)c2c1,binding,,1 µM,86%
C[C@@H]1CN(c2ccc3ncc(-c4ccc5[nH]nc(C6CC6)c5c4)n3n2)C[C@H](C)O1,binding,competition with immobilised ligand,50 nM,100%
C[C@@]1(Cc2ccc(C#N)cc2)C(=O)N(c2cc(Cl)cc(Cl)c2)c2ncc(C(=O)NC3(c4nc(C5CCC5)no4)CC3)n21,cell-free assay,competition with immobilised ligand,1 µM,100%
CN(C)c1nccc(-c2cnn3ncccc23)n1,binding,,1 µM,100%
